Source: PubChem BioAssay
MEX-5 binding: C. elegans MEX-5 TCR-2 RNA binding activity; Q9XUB2; MEX-5/FITC-TCR2 RNA binding, fluorescence polarization; stronger effect = lower value; activity score (negative = inhibition of binding), % at 10 µM; actives 0.38% (n = 300,000);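 active = inhibition past about -25% in most replicates, and total fluorescence under double the plate's negative control median, limit read from the data; inconclusive = replicates evenly split on the limit, or fluorescence at least double controls; inactive = too little inhibition in most replicates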;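 note: 0% = DMSO and -100% = 5 µM competing unlabeled TCR2 RNA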
EBV gp42 block: EBV gp42 inhibition | actives 0.42% (n = 220,000) | Fluorescence polarization binding assay, mP read-out | inhibition, % (tested at 21.74 µM) | AID 1085
RanGTP-Imp inh: inhibitors of RanGTP-importin-beta interaction, primary screen, biochemical, FRET, CFP-Ran, YFP-importin-beta, homogeneous. cell-free CFP-Ran/YFP-importin-beta FRET ratio. inhibition, % (concentration not given with the values). actives 1.1% (n = 300,000). AID 2216;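 active = more than half of the replicate wells show a fall in the fluorescence ratio signal beyond about 16%, limit read from the data, passing the limit was not always enough; inconclusive = exactly half of the replicate wells pass the set limit; inactive = fewer than half of replicates pass the limit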;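 note: 0% = DMSO wells and 100% = Ran loaded with GDP instead of GTP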
PKD1 kinase inh: inhibitors of human PKD1 kinase; Q15139; inhibition, % (concentration not given with the values); actives 0.056% (n = 200,000); PKD1 kinase fluorescence polarization assay
Runt-CBFb FRET: Runt domain-CBFb interaction inhibition; Q01196+Q13951; Cerulean-Runt/Venus-CBFb FRET ratio 530/480, 1 h; inhibition, % at 20 µM; actives 0.46% (n = 220,000);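 active = inhibition over about 50% at 20 µM in the single-dose screen, limit read from the data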;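 note: 0% = DMSO wells and 100% = excess unlabeled CBFb competitor control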
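Measured by: fluorescence energy transfer, 422 nm excitation, 530/480 nm emission; Assay system: Cerulean-Runt domain; Medium: Tris pH 7.5 buffer with BSA; Measure: loss of energy transfer signal; Controls: 5 µM unlabeled CBFb as full-inhibition high control; Incubation: protein complex preformed 1 h, compound exposure 1 h, room temperature, dark.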
Runt-SMMHC FRET: blocks binding of human RUNX1 Runt domain to CBFb-SMMHC; Cerulean-Runt/Venus-CBFb-SMMHC FRET ratio 530/480, 1 h; actives 0.74% (n = 220,000); AID 1434; inhibition, % at 20 µM; Q01196+Q13951;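 active = mean inhibition across duplicate retests at 20 µM reaching about 50%, limit read from the data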;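 note: 0% = DMSO wells and 100% = wells with excess untagged CBFb-SMMHC; inhibitors lower the FRET ratio by blocking Runt binding to CBFb-SMMHC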
Numbers without * were called inactive; i = inactive; ? = inconclusive; / = no result given. The list is not random: actives were taken first. Their share in the collection is about 2%. Cut-off read from the data, not from the text of the source, unless noted: active = inhibition above about 50%; inactive = the rest.

SMILES | MEX-5 binding | EBV gp42 block | RanGTP-Imp inh | PKD1 kinase inh | Runt-CBFb FRET | Runt-SMMHC FRET
COc1ccc(CCn2c(=N)c(C(=O)NCC3CCCO3)cc3c(=O)n4ccccc4nc32)cc1OC (stereo not drawn) | 2 | / | 6 | / | / | /
COc1ccc(C2/C(=C(/O)c3ccc4c(c3)CC(C)O4)C(=O)C(=O)N2CCCN2CCOCC2)cc1OC (stereo not drawn) | 0 | / | 1 | / | / | /
FC(F)(F)c1cccc(NC(=S)Nc2cccc(NC(=S)Nc3cccc(C(F)(F)F)c3)n2)c1 | 0 | 3 | 15* | / | 23 | 5
CC1CCc2cccc3c2N1c1cc(C#N)c(C#N)cc1O3 (stereo not drawn) | -1 | 116* | 4 | -10 | -71 | -271
Cc1cc(NC(=O)c2ccco2)ncc1NC(=O)CCc1ccccc1 | -5 | 15 | -4 | 5 | 2 | 3
COc1ccc(OC)c(N2C(=O)CC(Cc3cc(C)cc(C)c3)C2=O)c1 (stereo not drawn) | -1 | -24 | 31* | 4 | -5 | 1
CNC(=S)NN(c1ccccc1)c1ccccc1 | 2 | 84* | 2 | -1 | -1 | 2
CCC(Oc1ccccc1)C(=O)Nc1ccccn1 (stereo not drawn) | -35* | 7 | 3 | 1 | 2 | 0
CCOC(=O)c1c(NC(=O)Cc2ccccc2)sc2c1CCN(C)C2 | 2 | / | 76* | / | / | /
Cc1cccn2c(=O)c3cc(C(=O)NCCc4ccccc4)c(=N)n(Cc4ccco4)c3nc12 | 1 | / | 74* | / | / | /
O=C1/C(=C/C=C/c2ccco2)SC(=S)N1c1ccc(O)cc1 | -1 | 9 | -3 | / | 29 | 4
CCCCn1c(CN2C(=O)c3ccccc3C2=O)nc2ccccc2c1=O | -1 | -47 | 1 | -4 | -1 | 2
OCCNc1nc(Nc2ccccc2)nc2ccccc12 | 1 | 1 | -1 | 13 | -1 | -1
Cc1c(CC(=O)O)c(=O)oc2c(C)c3occ(-c4ccccc4)c3cc12 | -2 | / | 19* | / | / | /
CC(C)(C)n1nc2c(c1NC(=O)c1ccc(Cl)c([N+](=O)[O-])c1)CS(=O)(=O)C2 | -1 | / | 3 | / | / | /
O=C(O)/C=C/c1ccc(O)c(O)c1 | -8 | 1 | 2 | -6 | 45 | 58
CCc1ccc(NC(=O)C(C)OC(=O)C2CCN(c3ccc(C(F)(F)F)cn3)CC2)cc1 (stereo not drawn) | -1 | / | 0 | / | / | /
Cc1cccn2c(=O)c(C=C(C#N)C#N)c(N3CCN(c4ccccc4)CC3)nc12 | 0 | / | 25* | / | / | /
Cn1cnc(S(=O)(=O)N2CCN(c3ccccc3)CC2)c1 | 0 | / | 1 | / | / | /
COCc1cccc(N2C(=O)CC(C3C=C(C)C4C(=O)N(c5cccc(COC)c5)C(=O)C4C3)C2=O)c1 (stereo not drawn) | 2 | 2 | 2 | -8 | 0 | 0
N#Cc1cc2cc3c(cc2nc1SCC(=O)N1CCOCC1)OCCO3 | -2 | / | 8 | / | / | /
CC(C)OCCCn1c(=N)c(S(=O)(=O)c2ccccc2)cc2c(=O)n3ccccc3nc21 | 0 | / | -3 | / | / | /
O=C(NC(Cc1ccccc1)C(=O)Oc1ccc2c(C(F)(F)F)cc(=O)oc2c1)OCc1ccccc1 (stereo not drawn) | 0 | 7 | 37* | 8 | 3 | 81*
Cc1cc(NC(=O)CCC(=O)N(CC(=O)NC2CCCC2)c2ccc(F)c(Cl)c2)no1 | -1 | / | -1 | / | / | /
CCn1c(C)nc2cc(C(=O)N/N=C/c3ccc(OC)c(O)c3)ccc21 | 0 | 1 | -2 | -4 | 0 | -6
SMILES | MEX-5 binding | EBV gp42 block | RanGTP-Imp inh | PKD1 kinase inh | Runt-CBFb FRET | Runt-SMMHC FRET
CCC(Oc1ccccc1)C(=O)Nc1cc(C)on1 (stereo not drawn) | 3 | -5 | ? | -8 | 0 | -2
CCOc1ccc(N=C2NC(=O)S/C2=C\c2ccc(N(C)C)cc2)cc1 | ? | 54* | -33 | -20 | -282 | -124
Cc1cc(NC(=O)C(C)Oc2ccc(Cl)cc2Cl)no1 (stereo not drawn) | -1 | / | 38* | / | / | /
C=CCc1cccc(/C=N/NC(=O)c2ccccc2Br)c1O | 2 | 14 | -1 | 4 | 0 | -2
N#C/C(=C\c1sc(N2CCOCC2)nc1-c1ccccc1)C(=O)Nc1cccc2ccccc12 | / | 137* | / | 1 | -165 | -321
Cc1cccn2c(=O)c3cc(C#N)c(=O)n(CC4CCCO4)c3nc12 (stereo not drawn) | / | 15 | / | -5 | 22 | 60*
COc1ccc(OC)c(C2=C/C(=C/c3ccccn3)C(=O)O2)c1 | -42* | -32 | -24 | -9 | -1 | -83
O=c1[nH]c2ccc(N=Cc3c(O)ccc4cc(Br)ccc34)cc2[nH]1 | -1 | 82* | ? | 12 | -9 | 26
CN(C)CCn1c(N)nc2ccccc21 | 3 | -7 | -5 | / | 0 | -3
CC(=O)N1CCc2c(sc(NC(=O)CCS(=O)(=O)c3ccccc3)c2C(N)=O)C1 | -11 | / | 7 | / | / | /
Oc1ccc(/C=N/N2CCCCC2)c(O)c1O | -29* | / | -3 | / | / | /
C=CCOC(=O)C(C#N)c1nc2ccccc2nc1N1CCC(C(=O)OCC)CC1 (stereo not drawn) | -9 | -17 | 6 | -5 | -8 | -13
COc1ccc(S(=O)(=O)Nc2cc(SCC(=O)O)c(O)c3ccccc23)cc1 | -53* | / | 2 | / | / | /
Fc1ccc(/C=C\c2nccc3c2[nH]c2ccccc23)cc1 | -5 | 9 | 4 | -3 | 12 | 37
CN1CCc2c(sc(NC(=O)C3CCCCC3)c2C(N)=O)C1 | -1 | / | 147* | / | / | /
Nc1ccc2nc3c(=O)n(C4CCCCC4)c(=O)[nH]c3nc2c1 | ? | 152* | i | / | i | -81
O=c1oc2ccc(Cl)cc2nc1/C=C(\O)c1cccs1 | -67* | -107 | 4 | / | 12 | -8
Cc1nn(-c2ccccc2)c2c1P(=O)(O)/C(=C1\N(C)c3ccccc3C1(C)C)C=N2 | -4 | -26 | 29* | -5 | -47 | -63
O=C(O)CC1(CC(=O)N2CCOCC2)CCCC1 | 0 | / | 2 | / | / | /
CC(=O)N=c1c(C#N)cc2c(=O)n3cccc(C)c3nc2n1CCCOC(C)C | -26* | 2 | 111* | / | 115* | 82*
CC(OC(=O)Cn1cnc2c1c(=O)n(C)c(=O)n2C)C(=O)Nc1ccc(Cl)cc1 (stereo not drawn) | 0 | / | 3 | / | / | /
